pIC50: −log10 of the molar value. Converted amounts (≈) assume the structure as drawn.
Experiments:
[1] = Solubility in water at pH 3.4; assay type: physicochemical
Procedure, shortened: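 Amorphous powders from lyophilized material, as TFA salts; aqueous solubility measured by nephelometry.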

Staphylococcus aureus [2] = test: Antibacterial activity against Staphylococcus aureus MB2865 in liquid culture by turbidity method; assay type: functional
Procedure, shortened: (§1)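 MIC is the lowest concentration giving 100% inhibition of bacterial growth in liquid culture, read by turbidity.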

Streptococcus pneumoniae = test: Antibacterial activity against Streptococcus pneumoniae CL2883 in liquid culture by turbidity method; assay type: functional; procedure, shortened: as §1
Enterococcus faecalis = test: Antibacterial activity against Enterococcus faecalis C21560 in liquid culture by turbidity method; assay type: functional; procedure, shortened: as §1
[3] = molecular target: T1, Type-2 angiotensin II receptor (Homo sapiens, UniProt P50052); test: Inhibition of AT2 receptor
T1 sequence (P50052 whole entry): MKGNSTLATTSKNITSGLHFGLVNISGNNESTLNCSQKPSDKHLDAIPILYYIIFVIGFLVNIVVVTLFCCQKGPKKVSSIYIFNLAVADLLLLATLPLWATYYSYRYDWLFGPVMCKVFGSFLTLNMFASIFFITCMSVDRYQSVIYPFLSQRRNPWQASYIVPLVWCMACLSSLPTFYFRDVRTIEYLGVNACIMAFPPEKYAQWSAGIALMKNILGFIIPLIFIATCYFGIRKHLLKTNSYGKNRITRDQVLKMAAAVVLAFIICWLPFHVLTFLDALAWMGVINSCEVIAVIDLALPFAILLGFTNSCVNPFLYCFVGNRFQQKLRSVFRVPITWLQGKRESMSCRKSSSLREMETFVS
Procedure, shortened: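 AT2 IC50 derived from four dose levels per compound, following a published protocol.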

Staphylococcus aureus [4] = test: Antibacterial activity against Staphylococcus aureus infected in mouse model assessed as reduction of >= 2 log 10 cfu kidney burden; assay type: functional
Procedure, shortened: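 Systemic S. aureus infection mouse model (SATOA). Compounds were given iv; […]. Kidney bacterial burden (cfu) was compared with untreated control. ED99 is the dose giving a reduction of at least 2 log10 cfu in kidney burden.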

| Compound | solubility [1] | MIC (Staphylococcus aureus [2]) | MIC (Streptococcus pneumoniae) | MIC (Enterococcus faecalis) | pIC50 [3] | ED99 (Staphylococcus aureus [4]) |
| --- | --- | --- | --- | --- | --- | --- |
| CO/C(C)=C1/NC(=O)[C@H]([C@@H](C)O)NC(=O)c2csc(n2)-c2cc(OC)c(-c3nc(C(=O)NCCCN4CCOCC4)cs3)nc2-c2csc(n2)[C@@H]2COC(=O)c3c4c5c(cccc5n3O)COC(=O)[C@@H](O[C@H]3C[C@](C)(O)[C@H](N(C)C)[C@H](C)O3)[C@@H](OC4)[C@H](NC(=O)c3csc1n3)c1nc(cs1)C(=O)N2.Cl | 68 mg/mL | – | – | – | – | – |
| CO/C(C)=C1/NC(=O)[C@H]([C@@H](C)O)NC(=O)c2csc(n2)-c2cc(O)c(-c3nc(C(=O)O)cs3)nc2-c2csc(n2)[C@@H]2COC(=O)c3c4c5c(cccc5n3O)COC(=O)[C@@H](O[C@H]3C[C@](C)(O)[C@H](N(C)C)[C@H](C)O3)[C@@H](OC4)[C@H](NC(=O)c3csc1n3)c1nc(cs1)C(=O)N2 [NOCATHIACIN ACID] | – | 8 µg/mL (≈ 5.84 µM) | 2 µg/mL (≈ 1.46 µM) | > 8 µg/mL | 5.95 | – |
| CO/C(C)=C1/NC(=O)[C@H]([C@@H](C)O)NC(=O)c2csc(n2)-c2cc(O)c(-c3nc(C(=O)NCCN(C)C)cs3)nc2-c2csc(n2)[C@@H]2COC(=O)c3c4c5c(cccc5n3O)COC(=O)[C@@H](O[C@H]3C[C@](C)(O)[C@H](N(C)C)[C@H](C)O3)[C@@H](OC4)[C@H](NC(=O)c3csc1n3)c1nc(cs1)C(=O)N2 | – | 0.015 µg/mL (≈ 0.0104 µM) | 0.00046 µg/mL (≈ 0.00032 µM) | 0.06 µg/mL (≈ 0.0417 µM) | 6.72 | 0.17 mg/kg |
| CO/C(C)=C1/NC(=O)[C@H]([C@@H](C)O)NC(=O)c2csc(n2)-c2cc(O)c(-c3nc(C(=O)N4CCN(C)CC4)cs3)nc2-c2csc(n2)[C@@H]2COC(=O)c3c4c5c(cccc5n3O)COC(=O)[C@@H](O[C@H]3C[C@](C)(O)[C@H](N(C)C)[C@H](C)O3)[C@@H](OC4)[C@H](NC(=O)c3csc1n3)c1nc(cs1)C(=O)N2 | – | 0.06 µg/mL (≈ 0.0413 µM) | 0.015 µg/mL (≈ 0.0103 µM) | 0.06 µg/mL (≈ 0.0413 µM) | 6.99 | 0.24 mg/kg |
| CO/C(C)=C1/NC(=O)[C@H]([C@@H](C)O)NC(=O)c2csc(n2)-c2cc(OC)c(-c3nc(C(=O)NCCCN4CCN(C)CC4)cs3)nc2-c2csc(n2)[C@@H]2COC(=O)c3c4c5c(cccc5n3O)COC(=O)[C@@H](O[C@H]3C[C@](C)(O)[C@H](N(C)C)[C@H](C)O3)[C@@H](OC4)[C@H](NC(=O)c3csc1n3)c1nc(cs1)C(=O)N2 | – | 0.09 µg/mL (≈ 0.0591 µM) | – | – | 6.07 | – |

Reference: ChEMBL document CHEMBL1136943, “Nocathiacin analogs: Synthesis and antibacterial activity of novel water-soluble amides” (Bioorg Med Chem Lett, 2009)
